In ChEMBL document CHEMBL4261495, “Antitrypanosomal and antileishmanial activity of prenyl-1,2,3-triazoles” (Medchemcomm, 2017):

Assays:
Trypanosoma cruzi = experiment: Antitrypanosomal activity against Trypanosoma cruzi strain CL Brener epimastigotes measured after 72 hrs by Neubauer chamber based cell counting method; type: functional, organism-based
Procedure, shortened: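 CL-Brener epimastigotes were grown in BHT medium at 28 °C and seeded at 3-4 × 10^6 parasites/mL. Compound was added in DMSO (1% final) at 5-100 µg/mL, with benznidazole as positive control. After 72 h, parasites were counted in a Neubauer chamber and inhibition was taken relative to untreated growth. IC50 came from the inhibition-concentration plot. Triplicates were run; values average three independent experiments.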

Vero = experiment: Cytotoxicity against African green monkey Vero cells at 20 uM after 2 days by neutral red uptake assay; type: cell-based; conditions: chlorocebus sabaeus, 48 h
[1] = biological target: Sterol 14-alpha demethylase (Trypanosoma cruzi (strain CL Brener)) (UniProt Q7Z1V1); experiment: Inhibition of Trypanosoma cruzi CYP51 assessed as residual enzyme activity at 100 uM using [3H]-MDL as substrate pretreated for 5 mins followed by NADPH addition by RP-HPLC analysis relative to control
Sterol 14-alpha demethylase (Trypanosoma cruzi (strain CL Brener)), sequence (Q7Z1V1 whole entry, looked up): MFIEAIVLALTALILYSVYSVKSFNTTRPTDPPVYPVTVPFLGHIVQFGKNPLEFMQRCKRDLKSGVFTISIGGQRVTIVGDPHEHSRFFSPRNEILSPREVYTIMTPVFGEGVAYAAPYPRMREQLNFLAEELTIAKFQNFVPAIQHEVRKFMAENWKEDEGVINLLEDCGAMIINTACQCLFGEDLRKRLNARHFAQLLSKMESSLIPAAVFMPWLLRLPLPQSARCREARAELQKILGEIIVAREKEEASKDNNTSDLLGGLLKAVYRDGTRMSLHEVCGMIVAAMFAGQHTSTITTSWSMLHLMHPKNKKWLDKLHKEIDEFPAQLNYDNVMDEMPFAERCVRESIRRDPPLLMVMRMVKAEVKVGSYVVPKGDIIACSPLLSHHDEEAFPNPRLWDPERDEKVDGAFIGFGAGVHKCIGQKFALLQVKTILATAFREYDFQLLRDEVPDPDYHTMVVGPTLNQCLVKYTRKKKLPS
Procedure, shortened: (§1)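 TcCYP51 was reconstituted with T. brucei CPR and DLPC (1:2:50 molar), preincubated 10 min at room temperature. The reaction held 1 µM enzyme and 50 µM [3H]-labelled/unlabelled 24-methylenedihydrolanosterol in 20 mM MOPS pH 7.4, 50 mM KCl, 5 mM MgCl2, 10% glycerol, isocitrate dehydrogenase and 25 mM isocitrate. Inhibitor (1-100 µM) was preincubated 5 min at 37 °C, then 5 µM NADPH started the reaction. Products were detected by radioactivity.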

[2] = Octanol/water partition coefficient, log P of the compound; type: physicochemical
[3] = biological target: Sterol 14-alpha demethylase (Trypanosoma cruzi (strain CL Brener)) (UniProt Q7Z1V1); experiment: Inhibition of Trypanosoma cruzi CYP51 assessed as residual enzyme activity at 100 uM using [3H]-MDL as substrate pretreated for 10 mins followed by NADPH addition by RP-HPLC analysis relative to control; procedure, shortened: as §1
Leishmania donovani = experiment: Antileishmanial activity against Leishmania donovani S1 promastigotes after 72 hrs by alamar blue assay; type: functional, organism-based; conditions: S1, 72 h
Procedure, shortened: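 Leishmania donovani strain S1 promastigotes at 2×10^6 cells/mL were exposed to final concentrations of 40, 8 and 1.6 µg/mL. Plates were incubated 72 h at 26 °C, and growth was read by Alamar blue. Pentamidine and amphotericin B served as standards.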

[4] = biological target: Sterol 14-alpha demethylase (Trypanosoma cruzi (strain CL Brener), UniProt Q7Z1V1); experiment: Binding affinity to Trypanosoma cruzi CYP51 by spectrophotometric method
Sterol 14-alpha demethylase, sequence (Q7Z1V1 whole entry): as the sequence (Q7Z1V1 whole entry, looked up) above
Procedure, shortened: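 Spectral titration used 2 µM TcCYP51 in buffer A at 24 °C, scanned over 350-500 nm in tandem cuvettes. Ligand was added stepwise from 1 or 10 mM DMSO stocks until the spectral response peaked, with DMSO added to the reference cuvette. Apparent Kd came from fitting absorbance change against free ligand concentration to a rectangular hyperbola.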

SMILES	IC50 (Trypanosoma cruzi)	Activity (Vero)	Activity [1]	logP [2]	Activity [3]	IC50 (Leishmania donovani)	Kd [4]
CCCc1cn(C/C=C(/C)CC/C=C(\C)CCC=C(C)C)nn1	17 µM	Non-Toxic	14%	6.5	49%	33 µM	
CCCc1cn(C/C=C(\C)CC/C=C(\C)CCC=C(C)C)nn1	18 µM	Non-Toxic	27%	6.5	56%	51 µM	
CCCc1cn(C/C=C(\C)CCC=C(C)C)nn1	31 µM	Non-Toxic		4.5		72 µM	
CCCc1cn(CC=C(C)C)nn1	> 100 µM	Non-Toxic		2.47		> 100 µM	
N=C(N)c1ccc(OCCCCCOc2ccc(C(=N)N)cc2)cc1 [PENTAMIDINE]				1.49			
CC(C)=CCC/C(C)=C/CC/C(C)=C/Cn1cc(-c2ccccc2)nn1	34 µM	Non-Toxic		6.95		48 µM	
CC(C)=CCC/C(C)=C\Cn1cc(-c2ccccc2)nn1	39 µM	Non-Toxic		4.91		49 µM	
CCCCCCCCc1cn(C/C=C(\C)CC/C=C(\C)CCC=C(C)C)nn1	> 100 µM	Non-Toxic		8.76		36 µM	
CCCCCCCCc1cn(C/C=C(/C)CC/C=C(\C)CCC=C(C)C)nn1	> 100 µM	Non-Toxic		8.76		52 µM	
COC(=O)c1cn(C/C=C(/C)CC/C=C(\C)CCC=C(C)C)nn1	15 µM	Non-Toxic	26%	5.25	59%	11 µM	
O=C(Cn1ccnc1[N+](=O)[O-])NCc1ccccc1 [BENZNIDAZOLE]				0.78			
COC(=O)c1cn(C/C=C(/C)CCC=C(C)C)nn1	87 µM	Non-Toxic		3.2		> 100 µM	
CCCCCc1cn(CC=C(C)C)nn1	> 100 µM	Non-Toxic		3.46		> 100 µM	
COC(=O)c1cn(C/C=C(\C)CCC=C(C)C)nn1	87 µM	Non-Toxic		3.2		> 100 µM	
CC(C)=CCC/C(C)=C/Cn1cc(-c2ccccc2)nn1	39 µM	Non-Toxic		4.91		49 µM	
CC(C)=CCn1cc(-c2ccccc2)nn1	> 100 µM	Non-Toxic		2.82		> 100 µM	
CCCCCCCCc1cn(CC=C(C)C)nn1	27 µM	Non-Toxic		4.92		> 100 µM	
CCCCCc1cn(C/C=C(\C)CCC=C(C)C)nn1	51 µM	Non-Toxic		5.45		94 µM	
CCCCCCCCc1cn(C/C=C(\C)CCC=C(C)C)nn1	27 µM	Non-Toxic		6.92		57 µM	
CCCCCc1cn(C/C=C(\C)CC/C=C(\C)CCC=C(C)C)nn1	29 µM	Non-Toxic	9%	7.5	33%	44 µM	
CCCCCc1cn(C/C=C(/C)CC/C=C(\C)CCC=C(C)C)nn1	18 µM	Non-Toxic	7%	7.5	39%	11 µM	7.6 µM
CCCCCCCCc1cn(C/C=C(/C)CCC=C(C)C)nn1	34 µM	Non-Toxic		6.92		16 µM	
COC(=O)c1cn(C/C=C(\C)CC/C=C(\C)CCC=C(C)C)nn1	9 µM	Non-Toxic	35%	5.25	63%	31 µM	
COC(=O)c1cn(CC=C(C)C)nn1	> 100 µM	Non-Toxic		1.3		> 100 µM	
CCCc1cn(C/C=C(/C)CCC=C(C)C)nn1	44 µM	Non-Toxic		4.05		44 µM	
CC(C)=CCC/C(C)=C/CC/C(C)=C\Cn1cc(-c2ccccc2)nn1	32 µM	Non-Toxic		6.95		49 µM	
CCCCCc1cn(C/C=C(/C)CCC=C(C)C)nn1	36 µM	Non-Toxic		5.45		40 µM	
